Legend:
Type in all cases: ADME, organism-based
[1] = Volume of distribution at steady state in MRP2 knockout Sprague-Dawley rat at 1 mg/kg, iv by LC-MS/MS analysis; set-up: dose 1 mg/kg, route intravenous; conditions: in vivo, read-out: Vdss
Procedure, shortened: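 Male Sprague-Dawley rats (knockout or wild type matched for age and weight), femoral artery and vein cannulated, at least 2 days recovery. Crossover design: IV bolus 1 mg/kg on day 0 (saline with 0.2 M equivalents HCl), oral gavage 10 mg/kg on day 3 (water with 0.2 M equivalents HCl). Arterial plasma sampled to 24 h (Mdr1a oral arm to 4 h). Analysed by LC-MS/MS and noncompartmental analysis.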

[2] = Drug excretion in bile duct-cannulated wild-type Sprague-Dawley rat bile at 1 mg/kg, iv up to 24 hrs; set-up: dose 1 mg/kg, route intravenous; conditions: read-out: Drug excretion
Procedure, shortened: (§1)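 Male Sprague-Dawley rats with bile-duct and femoral cannulation, housed in metabolism cages. Given an IV bolus of 1 mg/kg in 2 ml/kg 50% Cremophor EL in ethanol. Urine, bile and feces collected in toto 0–24 h, with cage wash at 24 h. Amounts quantified by LC-MS/MS and expressed as % of dose; n=6–12.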

[3] = Drug excretion in bile duct-cannulated wild-type Sprague-Dawley rat feces at 1 mg/kg, iv up to 24 hrs; set-up: dose 1 mg/kg, route intravenous; conditions: faeces, read-out: Drug excretion; procedure, shortened: as §1
[4] = Drug excretion in bile duct-cannulated MDR1A knockout Sprague-Dawley rat feces at 1 mg/kg, iv up to 24 hrs; set-up: dose 1 mg/kg, route intravenous; conditions: faeces, read-out: Drug excretion; procedure, shortened: as §1
[5] = Drug excretion in bile duct-cannulated BCRP knockout Sprague-Dawley rat feces at 1 mg/kg, iv up to 24 hrs; set-up: dose 1 mg/kg, route intravenous; conditions: faeces, read-out: Drug excretion; procedure, shortened: as §1
[6] = Drug excretion in bile duct-cannulated MRP2 knockout Sprague-Dawley rat feces at 1 mg/kg, iv up to 24 hrs; set-up: dose 1 mg/kg, route intravenous; conditions: faeces, read-out: Drug excretion; procedure, shortened: as §1
[7] = AUC (infinity) in wild-type Sprague-Dawley rat at 5 mg/kg, po by LC-MS/MS analysis; set-up: time infinity, dose 5 mg/kg, route oral; conditions: plasma
Procedure, shortened: (§2)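 Male Sprague-Dawley rats (knockouts age- and weight-matched to wild type), femoral-artery and vein cannulated, recovered ≥2 days. IV/oral crossover: 1 mg/kg IV bolus on day 0, then after a 3-day washout 5 mg/kg oral gavage in 10 ml/kg 50% Cremophor EL in ethanol. Arterial plasma 0–24 h, protein-precipitated, LC-MS/MS (positive ion, 1–5000 ng/ml). Noncompartmental analysis; n=5–9.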

[8] = AUC (infinity) in MDR1A knockout Sprague-Dawley rat at 5 mg/kg, po by LC-MS/MS analysis; set-up: time infinity, dose 5 mg/kg, route oral; conditions: plasma
[9] = AUC (infinity) in BCRP knockout Sprague-Dawley rat at 5 mg/kg, po by LC-MS/MS analysis; set-up: time infinity, dose 5 mg/kg, route oral; conditions: plasma; procedure, shortened: as §2
[10] = AUC (infinity) in MRP2 knockout Sprague-Dawley rat at 5 mg/kg, po by LC-MS/MS analysis; set-up: time infinity, dose 5 mg/kg, route oral; conditions: plasma; procedure, shortened: as §2
[11] = Cmax in wild-type Sprague-Dawley rat at 5 mg/kg, po by LC-MS/MS analysis; set-up: dose 5 mg/kg, route oral; conditions: in vivo; procedure, shortened: as §2
[12] = Cmax in MDR1A knockout Sprague-Dawley rat at 5 mg/kg, po by LC-MS/MS analysis; set-up: dose 5 mg/kg, route oral; conditions: in vivo; procedure, shortened: as §2
[13] = Cmax in BCRP knockout Sprague-Dawley rat at 5 mg/kg, po by LC-MS/MS analysis; set-up: dose 5 mg/kg, route oral; conditions: in vivo; procedure, shortened: as §2
[14] = Cmax in MRP2 knockout Sprague-Dawley rat at 5 mg/kg, po by LC-MS/MS analysis; set-up: dose 5 mg/kg, route oral; conditions: in vivo; procedure, shortened: as §2
[15] = Tmax in wild-type Sprague-Dawley rat at 5 mg/kg, po by LC-MS/MS analysis; set-up: dose 5 mg/kg, route oral; conditions: in vivo; procedure, shortened: as §2
[16] = Tmax in MDR1A knockout Sprague-Dawley rat at 5 mg/kg, po by LC-MS/MS analysis; set-up: dose 5 mg/kg, route oral; conditions: in vivo
[17] = Tmax in BCRP knockout Sprague-Dawley rat at 5 mg/kg, po by LC-MS/MS analysis; set-up: dose 5 mg/kg, route oral; conditions: in vivo; procedure, shortened: as §2
[18] = Tmax in MRP2 knockout Sprague-Dawley rat at 5 mg/kg, po by LC-MS/MS analysis; set-up: dose 5 mg/kg, route oral; conditions: in vivo; procedure, shortened: as §2
[19] = Half life in wild-type Sprague-Dawley rat at 5 mg/kg, po by LC-MS/MS analysis; set-up: dose 5 mg/kg, route oral; conditions: in vivo; procedure, shortened: as §2
[20] = Half life in MDR1A knockout Sprague-Dawley rat at 5 mg/kg, po by LC-MS/MS analysis; set-up: dose 5 mg/kg, route oral; conditions: in vivo; procedure, shortened: as §2
[21] = Half life in BCRP knockout Sprague-Dawley rat at 5 mg/kg, po by LC-MS/MS analysis; set-up: dose 5 mg/kg, route oral; conditions: in vivo; procedure, shortened: as §2
[22] = Half life in MRP2 knockout Sprague-Dawley rat at 5 mg/kg, po by LC-MS/MS analysis; set-up: dose 5 mg/kg, route oral; conditions: in vivo; procedure, shortened: as §2
[23] = Oral bioavailability in wild-type Sprague-Dawley rat at 5 mg/kg by LC-MS/MS analysis; conditions: in vivo; procedure, shortened: as §2
[24] = Oral bioavailability in MDR1A knockout Sprague-Dawley rat at 5 mg/kg by LC-MS/MS analysis; conditions: in vivo
[25] = Oral bioavailability in BCRP knockout Sprague-Dawley rat at 5 mg/kg by LC-MS/MS analysis; conditions: in vivo; procedure, shortened: as §2
[26] = Oral bioavailability in MRP2 knockout Sprague-Dawley rat at 5 mg/kg by LC-MS/MS analysis; conditions: in vivo; procedure, shortened: as §2

**Q.** Which Vd [1] does the source give for `CC(=O)O[C@H]1C(=O)[C@@]2(C)[C@H]([C@H](OC(=O)c3ccccc3)[C@]3(O)C[C@H](OC(=O)[C@H](O)[C@@H](NC(=O)c4ccccc4)c4ccccc4)C(C)=C1C3(C)C)[C@]1(OC(C)=O)CO[C@@H]1C[C@@H]2O` [PACLITAXEL] here?
**A.** 28.6 L/kg

**Q.** What about the dose excreted at 24 h [2] of the same compound?
**A.** 0.5%

**Q.** What about the dose excreted at 24 h [3] of the same compound?
**A.** 2.3%

**Q.** What about the dose excreted at 24 h [4] of the same compound?
**A.** 0.21%

**Q.** And the dose excreted at 24 h [5]?
**A.** 1%

**Q.** And the dose excreted at 24 h [6]?
**A.** 2.8%

**Q.** And the AUC(0-inf) [7]?
**A.** 88 ng·h/mL

**Q.** What about the AUC(0-inf) [8] of the same compound?
**A.** 746 ng·h/mL

**Q.** What about the AUC(0-inf) [9] of the same compound?
**A.** 113 ng·h/mL

**Q.** What about the AUC(0-inf) [10] of the same compound?
**A.** 622 ng·h/mL

**Q.** And the Cmax [11]?
**A.** 30 ng/mL

**Q.** And the Cmax [12]?
**A.** 145 ng/mL

**Q.** And the Cmax [13]?
**A.** 40 ng/mL

**Q.** What about the Cmax [14] of the same compound?
**A.** 151 ng/mL

**Q.** What about the Tmax [15] of the same compound?
**A.** 0.8 h

**Q.** What about the Tmax [16] of the same compound?
**A.** 1.2 h

**Q.** What about the Tmax [17] of the same compound?
**A.** 0.9 h

**Q.** What about the Tmax [18] of the same compound?
**A.** 0.9 h

**Q.** And the half-life [19]?
**A.** 4.4 h

**Q.** What about the half-life [20] of the same compound?
**A.** 10 h

**Q.** And the half-life [21]?
**A.** 5.3 h

**Q.** What about the half-life [22] of the same compound?
**A.** 9.4 h

**Q.** What about the bioavailability [23] of the same compound?
**A.** 12%

**Q.** And the bioavailability [24]?
**A.** 47%

**Q.** What about the bioavailability [25] of the same compound?
**A.** 13%

**Q.** And the bioavailability [26]?
**A.** 27%

— ChEMBL document CHEMBL3526049 (Drug Metab Dispos, 2012)
